Experimental data from ChEMBL document CHEMBL5532745, “Enzymatic Synthesis of Austroeupatol Esters with Enhanced Antiprotozoal Activity” (ACS Med Chem Lett, 2024).

Legend:
Leishmania infantum [1] = test: Antiprotozoal activity against Leishmania infantum MHOM/BR/2002/LPC-RPV promastigotes assessed as growth inhibition at 25 uM incubated for 5 days relative to control; type: functional; details: 120 h, time 5 day, read-out: GI
Trypanosoma cruzi [2] = test: Antiprotozoal activity against Trypanosoma cruzi epimastigotes assessed as growth inhibition at 25 uM incubated for 5 days relative to control; type: functional; details: 120 h, time 5 day, read-out: GI
Trypanosoma cruzi [3] = test: Antiprotozoal activity against Trypanosoma cruzi Tulahuen strain amastigotes expressing Escherichia coli beta-galactosidase cultured in Vero cells assessed as growth inhibition at 10 uM incubated for 5 days relative to control; type: functional; details: 120 h, time 5 day, read-out: GI
Method in brief: (§1)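 Vero cells infected with trypomastigotes carrying β-galactosidase; intracellular parasites exposed to compounds, growth inhibition read spectrophotometrically.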

Trypanosoma cruzi [4] = test: Antiprotozoal activity against Trypanosoma cruzi Tulahuen strain amastigotes expressing Escherichia coli beta-galactosidase cultured in Vero cells assessed as growth inhibition incubated for 5 days; type: functional, organism-based; details: 120 h; method in brief: as §1
[5] = Cytotoxicity against African green monkey Vero cells incubated for 48 hrs by MTT assay; type: toxicity, cell-based; details: chlorocebus sabaeus
Method in brief: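 Uninfected Vero cells exposed to compounds; viability read by MTT assay to estimate cytotoxicity for selectivity assessment.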

Leishmania infantum [6] = test: Antiprotozoal activity against Leishmania infantum MHOM/BR/2002/LPC-RPV promastigotes assessed as growth inhibition at 25 uM incubated for 5 days; type: functional, organism-based

Compound | inhibition of growth at 25 µM (Leishmania infantum [1]) [%] | inhibition of growth at 25 µM (Trypanosoma cruzi [2]) [%] | inhibition of growth at 10 µM (Trypanosoma cruzi [3]) [%] | IC50 (Trypanosoma cruzi [4]) [µM] | CC50 at 48 h [5] [µM] | IC50 (Leishmania infantum [6]) [µM]
C=C1CC[C@@H]2[C@H](COC(=O)CCCCCCC)[C@H](O)[C@H](O)C[C@@]2(C)[C@@H]1CCc1ccoc1 | 57.1 | 99.5 | 100 | 7.03 | 18.1 | 
C=C1CC[C@@H]2[C@H](COC(=O)CCCCCCC)[C@H](OC(=O)CCCCCCC)[C@H](O)C[C@@]2(C)[C@@H]1CCc1ccoc1 | 16.4 | 27.4 | 9.79 |  |  | 
O=C(Cn1ccnc1[N+](=O)[O-])NCc1ccccc1 [BENZNIDAZOLE] |  |  |  | 0.94 | > 384 | 
C=C1CC[C@@H]2[C@H](COC(=O)CCCC[C@@H]3CCSS3)[C@H](O)[C@H](O)C[C@@]2(C)[C@@H]1CCc1ccoc1 | 47.7 | 58.5 | 95.2 | 2.06 | < 10 | 
C=C1CC[C@@H]2[C@H](COC(=O)CCCCCCCCCCC)[C@H](O)[C@H](O)C[C@@]2(C)[C@@H]1CCc1ccoc1 | 29.1 | 69.7 | 12.5 |  |  | 
C=C1CC[C@@H]2[C@H](COC(=O)CCCCCCCCCCCCCCC)[C@H](O)[C@H](O)C[C@@]2(C)[C@@H]1CCc1ccoc1 | 0 | 24.9 | 2.98 |  |  | 
C=C1CC[C@@H]2[C@H](COC(C)=O)[C@H](O)[C@H](O)C[C@@]2(C)[C@@H]1CCc1ccoc1 | 15.7 | 21.6 | 22.7 |  |  | 
C=C1CC[C@@H]2[C@H](CO)[C@H](O)[C@H](O)C[C@@]2(C)[C@@H]1CCc1ccoc1 | 0 | 24.9 | 28 | > 15 | 85.4 | 
C=C1CC[C@@H]2[C@H](COC(=O)CCCCCCCCCCC)[C@H](OC(=O)CCCCCCCCCCC)[C@H](O)C[C@@]2(C)[C@@H]1CCc1ccoc1 | 2.4 | 46.8 | 4.73 |  |  | 
C=C1CC[C@@H]2[C@H](COC(=O)CCc3c[nH]c4ccccc34)[C@H](O)[C@H](O)C[C@@]2(C)[C@@H]1CCc1ccoc1 | 91.5 | 64.3 | 98.7 | 2.26 | < 10 | 
C=C1CC[C@@H]2[C@H](COC(=O)CCCC)[C@H](O)[C@H](O)C[C@@]2(C)[C@@H]1CCc1ccoc1 | 94.1 | 93.5 | 99.1 | 8.5 | 19.3 | 
MEGLUMINE ANTIMONATE |  |  |  |  |  | 20
C=C1CC[C@@H]2[C@H](COC(=O)CCCCCCCCCCCCCCC)[C@H](OC(=O)CCCCCCCCCCCCCCC)[C@H](O)C[C@@]2(C)[C@@H]1CCc1ccoc1 | 0 | 31.8 | 2.06 |  |  | 
